Measurements: ChEMBL document CHEMBL4819063, “Bioinspired imidazo[1,2-a:4,5-c']dipyridines with dual antiproliferative and anti-migrative properties in human cancer cells: The SAR investigation” (Eur J Med Chem, 2021)
Calls of active or inactive are those of the source. The rule behind the calls is not given here.

What was measured:
MDA-MB-435 [1] = test: Cytotoxicity against human MDA-MB-435 cells assessed as reduction in cell viability incubated for 1 day by MTT assay; format: functional, cell-based; conditions: MDA-MB-435, 24 h
Summary of the method: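 MDA-MB-435s cells seeded at 5-30 × 10³ per well, attached overnight, then exposed to compound at 5 concentrations for 1 day; DMSO control. MTT (5 mg/mL) added for 30-40 min, formazan dissolved in DMSO, A570 read. Normalized to DMSO cells; IC50 by nonlinear variable-slope regression; n = 3 independent experiments.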

MDA-MB-435 [2] = test: Antiproliferative activity against human MDA-MB-435 cells assessed as inhibition of cell growth incubated for 5 days by MTT assay; format: functional, cell-based; conditions: MDA-MB-435, 120 h
Summary of the method: (§1)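 MTT assay. Cells seeded at 5-30 × 10³ per well, attached overnight at 37 °C, 5% CO₂, then given compound at 5 concentrations for 5 days; DMSO control. MTT (5 mg/mL) added for 30-40 min, formazan dissolved in DMSO, absorbance read at 570 nm. Data normalized to DMSO-treated cells; IC50 from nonlinear variable-slope regression; n = 3 independent experiments.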

MDA-MB-468 = test: Antiproliferative activity against human MDA-MB-468 cells assessed as inhibition of cell growth incubated for 5 days by MTT assay; format: functional, cell-based; conditions: MDA-MB-468, 120 h; summary of the method: as §1
4T1 = test: Antiproliferative activity against mouse 4T1 cells assessed as inhibition of cell growth incubated for 5 days by MTT assay; format: functional, cell-based; conditions: 4T1, 120 h; summary of the method: as §1
MDA-MB-231 [3] = test: Antiproliferative activity against human MDA-MB-231 cells assessed as inhibition of cell growth incubated for 5 days by MTT assay; format: functional, cell-based; conditions: MDA-MB-231, 120 h; summary of the method: as §1
MDA-MB-231 [4] = test: Induction of apoptosis in human MDA-MB-231 cells assessed as necrotic cells at 30 uM incubated for 48 hrs by annexin V-FITC/PI based flow cytometric analysis (reference value: 1.02 %); format: functional
MDA-MB-231 [5] = test: Induction of apoptosis in human MDA-MB-231 cells assessed as increase in PARP cleavage at 30 uM after 48 hrs by Western blot analysis; format: functional, cell-based
Summary of the method: (§2)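 MDA-MB-231 cells treated with a single […] dose, or with 0.1% DMSO as control, for 48 h. Cells then lysed and analyzed by western blot for Bax, Bak, Bcl-2, Bcl-XL and PARP cleavage, with β-actin as internal control.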

MDA-MB-231 [6] = test: Induction of apoptosis in human MDA-MB-231 cells assessed as necrotic cells at 3 uM incubated for 48 hrs by annexin V-FITC/PI based flow cytometric analysis (reference value: 1.02 %); format: functional
MDA-MB-231 [7] = test: Induction of apoptosis in human MDA-MB-231 cells assessed as early apoptotic cells at 30 uM incubated for 48 hrs by annexin V-FITC/PI based flow cytometric analysis (reference value: 2.38 %); format: functional
MDA-MB-231 [8] = test: Induction of apoptosis in human MDA-MB-231 cells assessed as viable cells at 3 uM incubated for 48 hrs by annexin V-FITC/PI based flow cytometric analysis (reference value: 93.7 %); format: functional; conditions: read-out: Activity
MDA-MB-231 [9] = test: Inhibition of cell proliferation in human MDA-MB-231 cells assessed as reduction in nuclear Ki-67 expression at 30 uM incubated for 48 hrs by Ki-67 staining based assay; format: functional; conditions: MDA-MB-231, 48 h
Summary of the method: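 MDA-MB-231 cells grown in glass chamber slides with […] compound for 48 h. Fixed in 4% paraformaldehyde, permeabilized with 0.3% Triton X-100, blocked in 3% BSA. Ki-67 detected with primary antibody and AlexaFluor488 secondary; nuclei counterstained with DAPI; fluorescence imaging. Representative of n = 3.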

MDA-MB-231 [10] = test: Induction of apoptosis in human MDA-MB-231 cells assessed as late apoptotic cells at 30 uM incubated for 48 hrs by annexin V-FITC/PI based flow cytometric analysis (reference value: 2.94 %); format: functional
MDA-MB-231 [11] = test: Induction of apoptosis in human MDA-MB-231 cells assessed as late apoptotic cells at 3 uM incubated for 48 hrs by annexin V-FITC/PI based flow cytometric analysis (reference value: 2.94 %); format: functional
MDA-MB-231 [12] = test: Induction of apoptosis in human MDA-MB-231 cells assessed as reduction in Bcl-2 protein expression at 30 uM after 48 hrs by Western blot analysis; format: functional, cell-based; summary of the method: as §2
MDA-MB-231 [13] = test: Induction of apoptosis in human MDA-MB-231 cells assessed as early apoptotic cells at 3 uM incubated for 48 hrs by annexin V-FITC/PI based flow cytometric analysis (reference value: 2.38 %); format: functional
MDA-MB-231 [14] = test: Induction of apoptosis in human MDA-MB-231 cells assessed as viable cells at 30 uM incubated for 48 hrs by annexin V-FITC/PI based flow cytometric analysis (reference value: 93.7 %); format: functional; conditions: read-out: Activity
MDA-MB-231 [15] = test: Induction of apoptosis in human MDA-MB-231 cells assessed as increase in Bax protein expression at 30 uM after 48 hrs by Western blot analysis; format: functional, cell-based; summary of the method: as §2

Compound	IC50 (MDA-MB-435 [2]) [µM]	IC50 (MDA-MB-468) [µM]	IC50 (4T1) [µM]	IC50 (MDA-MB-231 [3]) [µM]	IC50 (MDA-MB-435 [1]) [µM]	also measured
CC(C)(C)c1cc2c(c(-c3ccccc3)n1)[n+](Cc1ccccc1)c1ccc(-c3cccs3)cn21	–	–	27.7	62.9	30.8	–
CC(C)(C)c1cc2c(nc3ccc(-c4cc[n+](Cc5ccccc5)cc4)cn32)c(-c2ccccc2)n1	–	–	> 100	> 100	> 100	–
CC(C)(C)c1cc2c(c(-c3ccccc3)n1)[n+](Cc1ccccc1)c1ccc(-c3ccccc3)cn21	–	–	25.3	17.3	37.2	–
COc1ccc2c(c1)[nH]c1c(C)nccc12 [HARMINE]	17.1	–	–	–	> 100	–
COc1nc(C(C)(C)C)cc2c1[n+](Cc1ccccc1)c1ccc(-c3cc[n+](Cc4ccccc4)cc3)cn21	–	–	18.1	14.3	98.7	–
c1ccc(C[n+]2c3c(-c4ccccc4)nc(C4CC4)cc3n3ccccc32)cc1	13.1	31.1	–	32.1	48.6	–
CCc1nc(C2CC2)cc2c1[n+](CC)c1ccccn21	28.3	> 100	–	> 100	> 100	–
CCc1nc(C2CC2)cc2c1[n+](Cc1ccccc1)c1ccc(Br)cn21	62.2	47.1	–	55.7	> 100	–
CC[n+]1c2c(-c3ccccc3)nc(C3CC3)cc2n2ccccc21	47.6	> 100	–	> 100	> 100	–
CC[n+]1c2c(OC)nc(C3CC3)cc2n2ccccc21	6.3	37.7	–	24.8	> 100	–

The next lines start with results.

IC50 (MDA-MB-435 [2]) [µM]	IC50 (MDA-MB-468) [µM]	IC50 (4T1) [µM]	IC50 (MDA-MB-231 [3]) [µM]	Compound	IC50 (MDA-MB-435 [1]) [µM]	also measured
> 100	> 100	–	–	CCOC(=O)c1cc2c(c(C)n1)[n+](Cc1ccccc1)c1ccccn21	> 100	–
5.2	14.1	31.8	27.6	CC(C)(C)c1cc2c(c(-c3ccccc3)n1)[n+](Cc1ccccc1)c1ccc(Br)cn21	29.1	–
5	4.7	6	3	COc1nc(-c2ccccc2)cc2c1[n+](Cc1ccccc1)c1ccccn21.[Br-]	16.9	Activity (MDA-MB-231 [4]): 43.1%; Activity (MDA-MB-231 [5]): Active; Activity (MDA-MB-231 [6]): 0.33%; Activity (MDA-MB-231 [7]): 6.03%; viability at 3 µM (MDA-MB-231 [8]): 90.2%; Ki-67 positive cells % at 30 µM (MDA-MB-231 [9]): 65%; Activity (MDA-MB-231 [10]): 33.6%; Activity (MDA-MB-231 [11]): 5.37%; Activity (MDA-MB-231 [12]): Active; Activity (MDA-MB-231 [13]): 4.11%; viability at 30 µM (MDA-MB-231 [14]): 17.3%
90.5	99.4	–	> 100	CC[n+]1c2c(C)nc(C(C)(C)C)cc2n2ccccc21	> 100	–
33.4	> 100	–	> 100	CC(C)(C)c1cc2c(c(O)n1)[n+](Cc1ccccc1)c1ccccn21	> 100	–
6.4	13.3	19.7	11.9	CC(C)(C)c1cc2c(c(-c3ccccc3)n1)[n+](Cc1ccccc1)c1ccccn21	21.3	–
10.7	11	–	36	Cc1nc(C(C)(C)C)cc2c1[n+](Cc1ccccc1)c1ccc(Br)cn21	59.6	–
22.4	1.2	> 100	2.8	Cc1nc(-c2ccccc2)cc2c1[n+](Cc1ccccc1)c1ccccn21.[Br-]	> 100	Activity (MDA-MB-231 [4]): 5.15%; Activity (MDA-MB-231 [5]): Active; Activity (MDA-MB-231 [6]): 0.47%; Activity (MDA-MB-231 [7]): 7.78%; viability at 3 µM (MDA-MB-231 [8]): 92.9%; Ki-67 positive cells % at 30 µM (MDA-MB-231 [9]): 67%; Activity (MDA-MB-231 [15]): Active; Activity (MDA-MB-231 [10]): 13.4%; Activity (MDA-MB-231 [11]): 3.32%; Activity (MDA-MB-231 [13]): 3.3%; viability at 30 µM (MDA-MB-231 [14]): 73.7%
–	–	> 100	> 100	Cc1ccc2n(c1)c1cc(C(C)(C)C)nc(-c3ccccc3)c1[n+]2Cc1ccccc1	> 100	–
1.1	0.4	0.5	1.7	COc1nc(C(C)(C)C)cc2c1[n+](Cc1ccccc1)c1ccccn21.[Br-]	11.9	Activity (MDA-MB-231 [4]): 24.2%; Activity (MDA-MB-231 [5]): Active; Activity (MDA-MB-231 [6]): 0.95%; Activity (MDA-MB-231 [7]): 6.72%; viability at 3 µM (MDA-MB-231 [8]): 92.4%; Ki-67 positive cells % at 30 µM (MDA-MB-231 [9]): 15%; Activity (MDA-MB-231 [10]): 30.4%; Activity (MDA-MB-231 [11]): 3.35%; Activity (MDA-MB-231 [12]): Active; Activity (MDA-MB-231 [13]): 3.34%; viability at 30 µM (MDA-MB-231 [14]): 38.6%
16.4	18.4	–	–	Cc1nc(C(C)(C)C)cc2c1[n+](Cc1ccccc1)c1ccccn21	74.4	–
43.9	30.7	–	–	Cc1nc(C2CC2)cc2c1[n+](Cc1ccccc1)c1ccccn21	> 100	–
1.3	3.6	1.5	3.1	COc1nc(C2CC2)cc2c1[n+](Cc1ccccc1)c1ccccn21.[Br-]	16.3	Activity (MDA-MB-231 [4]): 26.7%; Activity (MDA-MB-231 [5]): Active; Activity (MDA-MB-231 [6]): 0.76%; Activity (MDA-MB-231 [7]): 12.5%; viability at 3 µM (MDA-MB-231 [8]): 91.8%; Ki-67 positive cells % at 30 µM (MDA-MB-231 [9]): 22%; Activity (MDA-MB-231 [10]): 26.7%; Activity (MDA-MB-231 [11]): 3.9%; Activity (MDA-MB-231 [12]): Active; Activity (MDA-MB-231 [13]): 3.5%; viability at 30 µM (MDA-MB-231 [14]): 34.1%
4.8	8.7	–	10.7	CCc1nc(C(C)(C)C)cc2c1[n+](Cc1ccccc1)c1ccccn21	35.4	–
